The test system of assay [1] is NCI-H3255. The assay can be described thus: Antiproliferative activity against human NCI-H3255 cells assessed as cell growth inhibition at 10 uM measured after 72 hrs by Celltiter-Glo luminescent cell viability assay relative to control. The following applies: NCI-H3255, 72 h.
The next assay concerns HUVEC. Briefly: Cytotoxicity against HUVEC assessed as reduction in cell viability measured after 72 hrs by Celltiter-Glo luminescent cell viability assay. It counts as cell-based. To be noted: Homo sapiens. The procedure, abridged:
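Cells seeded at 2500-3000 per well, exposed to a range of compound concentrations for 72 h. Viability read by CellTiter-Glo luminescence. Data normalised to DMSO controls, given as the mean of three independent measurements, with IC50 obtained by curve fitting.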

Assay [2] concerns Epidermal growth factor receptor (Homo sapiens), P00533 [C797S]. The assay can be described thus: Inhibition of TEL-fused EGFR C797S mutant (unknown origin) transfected in mouse BaF3 cells assessed as reduction in cell proliferation incubated for 72 hrs by Celltiter-Glo luminescent cell viability assay. It counts as cell-based. In outline:
(§1)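 Cells seeded at 2500-3000 per well and exposed to test agents across a concentration series for 72 h. Viability read by CellTiter-Glo luminescence, normalized to DMSO controls. Mean of three independent measurements (standard error <20%); GI50 obtained by curve fitting. Single-concentration readout is proliferation rate at 10 µM.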

In assay [3] the target is Epidermal growth factor receptor (Homo sapiens) (UniProt P00533). The assay can be described thus: Inhibition of wild type EGFR in human A549 cells assessed as cell growth inhibition measured after 72 hrs by Celltiter-Glo luminescent cell viability assay. It counts as cell-based. In outline: as §1
For assay [4], the system named is Epidermal growth factor receptor (Homo sapiens), P00533 [L858R]. Briefly: Inhibition of EGFR L858R mutant in human NCI-H3255 cells assessed as cell growth inhibition measured after 72 hrs in presence of ZnCl2 by Celltiter-Glo luminescent cell viability assay. It counts as cell-based.
Assay [5] has the same test system. The assay can be described thus: Inhibition of EGFR L858R mutant phosphorylation at Y1068 residue in human NCI-H3255 cells measured after 4 hrs by Western blot analysis. It counts as cell-based. In outline:
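H3255 cells treated with a range of concentrations for 4 h, then lysed in cold RIPA containing 1% PMSF. Lysate protein quantified by BCA, separated by SDS-PAGE and transferred to PVDF. Blocked in 5% milk, probed with anti-phospho-EGFR (Y1068) and developed by ECL.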

In assay [6] the test system is NCI-H3255. Briefly: Cell cycle arrest in human NCI-H3255 cells assessed as accumulation at G0/G1 phase at 1 uM measured after 72 hrs by propidium iodide staining based flow cytometry (reference value: 53.55%). It counts as functional. The procedure, abridged: (§2)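 H3255 cells in 10% FBS/RPMI given DMSO or compound at 1, 5 or 10 µM for 72 h, then washed in cold PBS, fixed in 70% cold ethanol and held overnight at -20 °C. Stained with PI/RNase buffer for 15 min at room temperature, then analysed by flow cytometry with ModFit phase modelling.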

Assay [7] deals with NCI-H3255. The assay can be described thus: Cell cycle arrest in human NCI-H3255 cells assessed as accumulation at S phase at 1 uM measured after 72 hrs by propidium iodide staining based flow cytometry (reference value: 36.26%). It counts as functional. The procedure, abridged:
as §2

Assay [8] has as its system NCI-H3255. Briefly: Cell cycle arrest in human NCI-H3255 cells assessed as accumulation at G2/M phase at 1 uM measured after 72 hrs by propidium iodide staining based flow cytometry (reference value: 10.18%). It counts as functional. The procedure, abridged:
as §2

Assay [9] relates to NCI-H3255. Briefly: Cell cycle arrest in human NCI-H3255 cells assessed as accumulation at G0/G1 phase at 5 uM measured after 72 hrs by propidium iodide staining based flow cytometry (reference value: 53.55%). Format: functional. The procedure, abridged: as §2
Assay [10] relates to NCI-H3255. The assay can be described thus: Cell cycle arrest in human NCI-H3255 cells assessed as accumulation at S phase at 5 uM measured after 72 hrs by propidium iodide staining based flow cytometry (reference value: 36.26%). Format: functional. The procedure, abridged:
as §2

The subject of assay [11] is NCI-H3255. Briefly: Cell cycle arrest in human NCI-H3255 cells assessed as accumulation at G2/M phase at 5 uM measured after 72 hrs by propidium iodide staining based flow cytometry (reference value: 10.18%). It counts as functional. The procedure, abridged: as §2
Assay [12] relates to NCI-H3255. Briefly: Cell cycle arrest in human NCI-H3255 cells assessed as accumulation at G0/G1 phase at 10 uM measured after 72 hrs by propidium iodide staining based flow cytometry (reference value: 53.55%). Format: functional. In outline: as §2
Assay [13] concerns NCI-H3255. The assay can be described thus: Cell cycle arrest in human NCI-H3255 cells assessed as accumulation at S phase at 10 uM measured after 72 hrs by propidium iodide staining based flow cytometry (reference value: 36.26%). It counts as functional. In outline: as §2
For assay [14], the system named is NCI-H3255. Briefly: Cell cycle arrest in human NCI-H3255 cells assessed as accumulation at G2/M phase at 10 uM measured after 72 hrs by propidium iodide staining based flow cytometry (reference value: 10.18%). Format: functional. In outline:
as §2

Assay [15] in a line: Induction of H2S generation in pH 7.4 PBS:acetone buffer at 10 to 200 uM measured after 3 hrs by NIR-HS probe based fluorescence spectrophotometric method. Format: functional. The following applies: dose 10-200 µM. In outline:
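NIR-HS probe (10 µM) incubated with compound (0, 5, 10, 50, 100, 200 µM) in PBS:acetone 2:3 (pH 7.4) at 37 °C for 3 h. Fluorescence read at ex 670 / em 723 nm.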

Assay [16] in a line: Induction of H2S generation in pH 7.4 PBS:acetone buffer at 20 uM measured within 1 hr by NIR-HS probe based fluorescence spectrophotometric method. Format: functional. In outline:
(§3)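 Compound at 20 µM incubated with NIR-HS (10 µM) in PBS:acetone 2:3 at 37 °C, sampled from 0 to 180 min (0, 5, 30, 60, 90, 120, 150, 180 min). Emission read at 723 nm (ex 670 nm). H2S quantified against a Na2S calibration curve (0-8 µM, same probe and conditions, 3 h, F/F0 at 723 nm).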

The target of assay [17] is Epidermal growth factor receptor (Mus musculus) (UniProt Q01279). To be noted: BaF3, time 72.0 hrs.
The target of assay [18] is Epidermal growth factor receptor (Homo sapiens) (UniProt P00533). To be noted: BaF3, time 72.0 hrs.
In assay [19] the test system is Epidermal growth factor receptor (Homo sapiens), P00533 [L858R]. The following applies: BaF3, time 72.0 hrs.
Assay [20] relates to Epidermal growth factor receptor (Homo sapiens), P00533 [L858R,T790M]. The following applies: BaF3, time 72.0 hrs.
Assay [21] relates to Epidermal growth factor receptor (Homo sapiens), P00533 [L858R]. The following applies: NCI-H3255, time 72.0 hrs.
The nature of assay [22]: Induction of H2S generation in pH 7.4 PBS:acetone buffer at 20 uM measured after 2 hrs by NIR-HS probe based fluorescence spectrophotometric method. It counts as functional. In outline: as §3

pIC50: −log10 of the molar value.

Chain of Epidermal growth factor receptor (Homo sapiens) (P00533 whole entry): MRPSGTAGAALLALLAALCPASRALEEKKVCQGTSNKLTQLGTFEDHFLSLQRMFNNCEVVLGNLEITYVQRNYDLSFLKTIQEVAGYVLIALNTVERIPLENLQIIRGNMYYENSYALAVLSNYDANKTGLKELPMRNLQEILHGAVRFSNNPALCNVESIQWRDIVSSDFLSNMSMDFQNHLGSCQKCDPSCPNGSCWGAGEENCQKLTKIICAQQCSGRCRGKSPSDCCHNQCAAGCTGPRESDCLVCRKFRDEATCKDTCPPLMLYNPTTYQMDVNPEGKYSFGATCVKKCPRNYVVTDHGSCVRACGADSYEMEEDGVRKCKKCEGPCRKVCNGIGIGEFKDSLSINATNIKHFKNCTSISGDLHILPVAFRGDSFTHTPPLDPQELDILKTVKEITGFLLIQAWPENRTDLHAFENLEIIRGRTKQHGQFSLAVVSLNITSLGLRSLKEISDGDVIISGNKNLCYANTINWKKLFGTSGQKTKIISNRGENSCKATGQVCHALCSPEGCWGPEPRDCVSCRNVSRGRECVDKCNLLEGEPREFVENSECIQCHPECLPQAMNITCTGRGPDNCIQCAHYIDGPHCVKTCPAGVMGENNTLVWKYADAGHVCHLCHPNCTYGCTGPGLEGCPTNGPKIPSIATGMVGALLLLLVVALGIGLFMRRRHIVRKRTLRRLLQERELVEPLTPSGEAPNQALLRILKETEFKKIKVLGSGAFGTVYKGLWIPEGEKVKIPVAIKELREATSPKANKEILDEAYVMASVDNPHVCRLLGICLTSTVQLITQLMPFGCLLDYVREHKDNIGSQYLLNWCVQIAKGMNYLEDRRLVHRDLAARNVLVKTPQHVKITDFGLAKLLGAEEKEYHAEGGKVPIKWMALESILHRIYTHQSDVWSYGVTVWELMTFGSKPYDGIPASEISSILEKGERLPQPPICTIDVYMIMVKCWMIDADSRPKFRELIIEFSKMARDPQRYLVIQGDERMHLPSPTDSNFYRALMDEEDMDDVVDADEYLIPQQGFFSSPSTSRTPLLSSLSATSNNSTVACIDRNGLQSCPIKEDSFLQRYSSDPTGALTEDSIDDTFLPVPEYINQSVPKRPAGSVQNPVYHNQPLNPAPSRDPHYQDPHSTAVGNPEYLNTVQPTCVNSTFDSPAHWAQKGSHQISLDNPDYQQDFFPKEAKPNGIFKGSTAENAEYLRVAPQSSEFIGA
Chain of Epidermal growth factor receptor (Homo sapiens), P00533 [L858R] (P00533 whole entry L858R): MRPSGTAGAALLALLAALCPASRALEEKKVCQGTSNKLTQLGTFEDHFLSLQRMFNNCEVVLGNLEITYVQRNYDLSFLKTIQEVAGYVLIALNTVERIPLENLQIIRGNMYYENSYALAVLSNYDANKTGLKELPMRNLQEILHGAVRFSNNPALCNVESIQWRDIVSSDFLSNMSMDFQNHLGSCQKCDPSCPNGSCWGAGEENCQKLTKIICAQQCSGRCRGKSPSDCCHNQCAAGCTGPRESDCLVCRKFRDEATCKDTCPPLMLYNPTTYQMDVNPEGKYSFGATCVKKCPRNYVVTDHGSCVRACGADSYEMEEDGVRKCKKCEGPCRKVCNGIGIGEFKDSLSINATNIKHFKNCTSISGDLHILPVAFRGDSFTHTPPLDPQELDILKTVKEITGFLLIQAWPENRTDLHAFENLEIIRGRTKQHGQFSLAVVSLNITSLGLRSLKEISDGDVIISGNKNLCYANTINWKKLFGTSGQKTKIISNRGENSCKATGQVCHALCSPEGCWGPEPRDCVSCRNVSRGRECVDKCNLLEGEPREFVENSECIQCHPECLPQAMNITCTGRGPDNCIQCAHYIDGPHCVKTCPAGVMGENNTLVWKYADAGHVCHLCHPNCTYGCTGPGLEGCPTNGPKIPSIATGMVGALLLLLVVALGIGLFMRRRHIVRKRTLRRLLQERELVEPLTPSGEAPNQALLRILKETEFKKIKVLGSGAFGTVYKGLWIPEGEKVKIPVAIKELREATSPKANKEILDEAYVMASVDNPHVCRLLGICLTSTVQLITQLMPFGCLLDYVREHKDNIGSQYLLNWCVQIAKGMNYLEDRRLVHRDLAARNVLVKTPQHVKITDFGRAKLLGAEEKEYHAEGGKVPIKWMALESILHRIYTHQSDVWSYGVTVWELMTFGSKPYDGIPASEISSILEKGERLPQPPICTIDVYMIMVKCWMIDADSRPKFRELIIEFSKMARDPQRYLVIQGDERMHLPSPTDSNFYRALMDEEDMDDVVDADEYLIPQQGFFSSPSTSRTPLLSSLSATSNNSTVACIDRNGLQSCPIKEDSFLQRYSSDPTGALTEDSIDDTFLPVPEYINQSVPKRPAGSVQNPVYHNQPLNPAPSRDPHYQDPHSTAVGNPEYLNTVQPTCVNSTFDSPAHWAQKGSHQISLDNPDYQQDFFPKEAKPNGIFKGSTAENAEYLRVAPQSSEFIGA
Chain of Epidermal growth factor receptor (Mus musculus) (Q01279 whole entry): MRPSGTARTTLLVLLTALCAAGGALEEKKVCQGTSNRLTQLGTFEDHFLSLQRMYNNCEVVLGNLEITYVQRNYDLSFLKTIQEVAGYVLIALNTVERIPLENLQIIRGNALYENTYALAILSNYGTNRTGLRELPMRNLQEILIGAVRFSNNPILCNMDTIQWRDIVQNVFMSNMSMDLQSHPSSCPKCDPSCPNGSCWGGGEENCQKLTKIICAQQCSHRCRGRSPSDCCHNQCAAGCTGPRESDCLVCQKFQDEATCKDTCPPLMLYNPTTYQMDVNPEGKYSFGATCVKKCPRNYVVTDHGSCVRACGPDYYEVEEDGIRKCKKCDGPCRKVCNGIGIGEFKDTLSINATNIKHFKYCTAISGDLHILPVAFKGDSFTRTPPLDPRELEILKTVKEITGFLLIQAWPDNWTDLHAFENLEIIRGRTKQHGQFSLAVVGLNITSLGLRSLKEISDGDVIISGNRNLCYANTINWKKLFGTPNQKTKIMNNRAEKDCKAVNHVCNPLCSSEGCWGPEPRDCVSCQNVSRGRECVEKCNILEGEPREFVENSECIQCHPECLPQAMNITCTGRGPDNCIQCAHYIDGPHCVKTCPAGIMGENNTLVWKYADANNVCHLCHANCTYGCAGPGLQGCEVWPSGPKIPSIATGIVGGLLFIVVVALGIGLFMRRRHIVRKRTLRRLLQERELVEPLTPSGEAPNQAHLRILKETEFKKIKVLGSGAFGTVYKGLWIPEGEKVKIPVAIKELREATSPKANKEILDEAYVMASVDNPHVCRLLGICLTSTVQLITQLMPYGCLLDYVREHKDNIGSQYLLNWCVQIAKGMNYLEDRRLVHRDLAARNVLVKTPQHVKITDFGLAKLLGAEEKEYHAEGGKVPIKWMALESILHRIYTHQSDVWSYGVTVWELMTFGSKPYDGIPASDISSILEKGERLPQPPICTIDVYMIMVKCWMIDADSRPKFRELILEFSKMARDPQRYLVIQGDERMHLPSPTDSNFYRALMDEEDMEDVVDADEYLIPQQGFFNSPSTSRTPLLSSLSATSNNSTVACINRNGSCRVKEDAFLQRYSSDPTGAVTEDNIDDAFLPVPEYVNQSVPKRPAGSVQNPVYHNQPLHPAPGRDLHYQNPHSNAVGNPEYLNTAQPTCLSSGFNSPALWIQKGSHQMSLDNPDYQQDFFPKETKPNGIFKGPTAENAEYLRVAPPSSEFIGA
Chain of Epidermal growth factor receptor (Homo sapiens), P00533 [L858R,T790M] (P00533 whole entry T790M/L858R, looked up): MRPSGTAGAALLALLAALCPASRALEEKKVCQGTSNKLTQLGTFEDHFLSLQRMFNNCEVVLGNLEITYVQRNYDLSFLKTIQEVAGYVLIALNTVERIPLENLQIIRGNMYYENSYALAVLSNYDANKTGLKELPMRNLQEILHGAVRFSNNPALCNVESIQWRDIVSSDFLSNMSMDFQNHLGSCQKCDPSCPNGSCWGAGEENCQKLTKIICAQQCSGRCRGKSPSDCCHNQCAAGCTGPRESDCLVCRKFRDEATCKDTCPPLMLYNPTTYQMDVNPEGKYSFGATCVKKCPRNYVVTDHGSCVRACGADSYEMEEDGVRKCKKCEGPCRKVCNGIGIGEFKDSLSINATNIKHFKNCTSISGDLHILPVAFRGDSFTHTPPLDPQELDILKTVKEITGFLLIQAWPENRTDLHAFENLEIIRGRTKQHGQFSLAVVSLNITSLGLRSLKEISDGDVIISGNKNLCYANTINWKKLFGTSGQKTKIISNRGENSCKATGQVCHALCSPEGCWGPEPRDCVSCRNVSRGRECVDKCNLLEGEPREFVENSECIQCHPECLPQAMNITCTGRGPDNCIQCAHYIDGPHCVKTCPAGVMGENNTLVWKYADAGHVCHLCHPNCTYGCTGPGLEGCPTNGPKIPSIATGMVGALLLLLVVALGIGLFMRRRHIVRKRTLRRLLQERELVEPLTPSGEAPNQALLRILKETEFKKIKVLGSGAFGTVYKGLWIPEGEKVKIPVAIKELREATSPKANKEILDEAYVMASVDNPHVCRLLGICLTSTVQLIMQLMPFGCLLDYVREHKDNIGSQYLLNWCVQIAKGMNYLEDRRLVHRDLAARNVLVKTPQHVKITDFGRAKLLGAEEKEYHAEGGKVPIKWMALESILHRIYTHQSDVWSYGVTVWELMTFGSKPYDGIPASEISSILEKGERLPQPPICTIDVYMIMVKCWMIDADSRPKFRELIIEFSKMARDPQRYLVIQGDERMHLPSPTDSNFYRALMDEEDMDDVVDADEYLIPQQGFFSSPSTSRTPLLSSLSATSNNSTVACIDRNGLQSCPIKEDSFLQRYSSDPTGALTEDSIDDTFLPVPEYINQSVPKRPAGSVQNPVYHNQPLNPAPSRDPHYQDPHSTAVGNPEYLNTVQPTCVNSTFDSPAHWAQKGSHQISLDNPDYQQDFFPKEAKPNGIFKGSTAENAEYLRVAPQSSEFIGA

Take `[Cl-].[Cl-].[Zn+2]` [ZINC CHLORIDE]: the Cell proliferation rate % at 10 µM with NCI-H3255 [1] was 54%.

On to `C=CC(=O)Nc1cc(Nc2nccc(-c3cn(C)c4ccccc34)n2)c(OC)cc1N(C)CCN(C)C` [OSIMERTINIB], for which the pIC50 in the assay with HUVEC was 5.14.

Take `C=CCSSCCC(=O)OCCCOc1cc2ncnc(Nc3cccc(Br)c3)c2cc1OC`: the GI50 in assay [2] was 0.0069 µM; in assay [3], more than 10 µM; in [4], 0.303 µM; in [17], more than 10 µM; in assay [18], more than 10 µM; in [19], 0.008 µM. Moreover, the GI50 came to 6.03 µM in [20] and 0.787 µM in assay [21]. In addition, in the assay on HUVEC, the pIC50 was less than 5.00. Besides, the inhibition entry in [5] was “Dose-dependent effect”. For the same compound, the Activity in the assay on NCI-H3255 [6] came out at 60.32%; in the assay on NCI-H3255 [7], 34.49%; in the assay on NCI-H3255 [8], 5.19%; in the assay with NCI-H3255 [9] it was 84.88%; with NCI-H3255 [10] it was 10.23%; with NCI-H3255 [11] it was 4.89%. Besides, the Activity worked out at 88.61% with NCI-H3255 [12], 8.73% with NCI-H3255 [13] and 2.66% in the assay on NCI-H3255 [14]. Besides, the Drug metabolism result in assay [15] and in assay [16] was “Metabolite detected” each time.

On to `COc1ccc(Nc2ncnc3cc(OCCCOc4ccc(-c5cssc5=S)cc4)c(OC)cc23)cc1OC`, for which the GI50 was more than 10 µM in [3]; 2.65 µM in [17]; 3.39 µM in [18]; 0.83 µM in assay [19]; 6.35 µM in assay [20]; 8.58 µM in [21]. Moreover, the Drug metabolism entry in [15] and in assay [22] was “Metabolite detected” each time.

As for `C=CCCSSCC(=O)Nc1ccc2ncnc(Nc3cccc(C(F)(F)F)c3)c2c1`, in assay [3], the GI50 was more than 10 µM.

On to `O=C(COc1ccc(-c2cssc2=O)cc1)Nc1ccc2ncnc(Nc3ccc(F)c(Cl)c3)c2c1`, for which the 50% growth inhibitory concentration (GI50) is more than 10 µM in [3]; 4.27 µM in assay [17]; 2.49 µM in assay [18]; 0.29 µM in [19]; 3.16 µM in assay [20]; 4.36 µM in [21]. For the same compound, the Drug metabolism entry in [15] and in [22] was “Metabolite detected” throughout.

Consider `COc1cc2c(Nc3cccc(C(F)(F)F)c3)ncnc2cc1OCCCOc1ccc(-c2cssc2=S)cc1`, for which the GI50 is more than 10 µM in [3]; 3.79 µM in assay [17]; 1.98 µM in [18]; 0.38 µM in assay [19]; 1.65 µM in assay [20]; 7.47 µM in assay [21].

Regarding `O=C(COc1ccc(-c2cssc2=O)cc1)Nc1ccc2ncnc(Nc3cccc(Br)c3)c2c1`, in assay [3], the GI50 is more than 10 µM.

For `COc1cc2c(Nc3ccc([N+](=O)[O-])cc3)ncnc2cc1OCCCOc1ccc(-c2cssc2=S)cc1`, the GI50 is more than 10 µM in assay [3]; 3.79 µM in assay [17]; 4.08 µM in assay [18]; 0.6 µM in assay [19]; more than 10 µM in assay [20]; 1.87 µM in assay [21].

As to `O=C(COc1ccc(-c2cssc2=O)cc1)Nc1ccc2ncnc(Nc3cccc(C(F)(F)F)c3)c2c1`, the GI50 in assay [3] is more than 10 µM.

As for `C=CCCSSCC(=O)Nc1ccc2ncnc(Nc3cccc(Br)c3)c2c1`, the GI50 in assay [3] was more than 10 µM; in [17], more than 10 µM; in [18] it was more than 10 µM; in assay [19] it was 0.011 µM; in assay [20], more than 10 µM; in assay [21] it was 0.519 µM.

With `C=CCSSCCC(=O)OCCCOc1cc2ncnc(Nc3ccc(Br)cc3)c2cc1OC`, the GI50 in assay [3] is more than 10 µM; in [17] it was 3.91 µM; in assay [18], 2.34 µM; in [19] it was 0.058 µM; in [20] it was more than 10 µM; in assay [21], 1.35 µM.

Regarding `COc1cc2c(Nc3cccc(Br)c3)ncnc2cc1OCCCOc1ccc(-c2cssc2=S)cc1`, the GI50 was more than 10 µM in [3]; 9.23 µM in [17]; 3.06 µM in [18]; 0.12 µM in [19]; more than 10 µM in assay [20]; 2.4 µM in assay [21].

On to `C=CCCSSCC(=O)Nc1ccc2ncnc(Nc3ccc(F)c(Cl)c3)c2c1`, for which the GI50 was more than 10 µM in [3]; more than 10 µM in assay [17]; more than 10 µM in [18]; 0.012 µM in [19]; more than 10 µM in assay [20]; 0.349 µM in assay [21].

With `COc1cc2c(Nc3ccc(F)c(Cl)c3)ncnc2cc1OCCCOc1ccc(-c2cssc2=S)cc1`, the GI50 is more than 10 µM in assay [3]; more than 10 µM in assay [17]; more than 10 µM in [18]; 0.27 µM in assay [19]; more than 10 µM in assay [20]; more than 10 µM in [21].

Take `COc1cc2c(Nc3ccc(Br)cc3)ncnc2cc1OCCCOc1ccc(-c2cssc2=S)cc1`: the GI50 in assay [3] is more than 10 µM; in assay [17] it was 9.23 µM; in [18], 9.56 µM; in assay [19], 0.25 µM; in [20] it was more than 10 µM; in assay [21], 1.41 µM.
